Data published in ChEMBL document CHEMBL2331171, “Anti-malarial activity of new N-acetyl-L-leucyl-L-leucyl-L-norleucinal (ALLN) derivatives against Plasmodium falciparum” (Bioorg Med Chem Lett, 2013).
Where a SMILES comes first, the peptide text is derived from it. [ ]: non-standard residue; d: D form. Nle = CCCC[C@H](N)C(=O)O

Columns and labels:
[1] = tested on: Plasmodium falciparum; experiment: Antimalarial activity against Plasmodium falciparum FCR-3 infected in erythrocytes assessed as reduction in parasitemia after 72 hrs by light microscopic analysis; assay type: functional, cell-based; conditions: FCR-3/Gambia
Procedure, shortened: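 P. falciparum FCR3 in erythrocytes exposed to compounds; parasitemia (parasite content of erythrocytes) counted microscopically; concentration giving 50% growth inhibition derived. Mean SD of three independent experiments, each in triplicate.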

[2] = Cytotoxicity against human HeLa cells assessed as growth inhibition after 48 hrs by MTS assay; assay type: cell-based
[3] = Therapeutic index, ratio of CC50 for human HeLa cells to IC50 for Plasmodium falciparum FCR-3; assay type: cell-based; conditions: HeLa cells versus Plasmodium falciparum FCR-3, read-out: Ratio CC50/IC50

IC50 [1] [µM] | Structure (SMILES) | CC50 at 48 h [2] [µM] | selectivity ratio [3]
5 | CNC(=O)/C=C/[C@H](Cc1ccccc1)NC(=O)[C@@H](CCCNC(=O)OCc1ccccc1)NC(=O)OC(C)(C)C | 1060 | 157
15.7 | CC(C)(C)OC(=O)N[C@H](CCCNC(=O)OCc1ccccc1)C(=O)N[C@H](/C=C/C=C/C(=O)N1CCCCC1)Cc1ccccc1 | 175 | 11.2
0.64 | CCCC[C@@H](C=O)NC(=O)[C@H](CC(C)C)NC(=O)[C@H](CC(C)C)NC(C)=O (Ac-Leu-Leu-[Nle]-aldehyde) | 25.1 | 39.2
23.6 | CNC(=O)/C=C/C=C/[C@H](Cc1ccccc1)NC(=O)[C@@H](CCCNC(=O)OCc1ccccc1)NC(=O)OC(C)(C)C | 281 | 11.9
9.29 | CC(C)NC(=O)/C=C/[C@H](Cc1ccccc1)NC(=O)[C@@H](CCCNC(=O)OCc1ccccc1)NC(=O)OC(C)(C)C | 314 | 33.8
11.4 | CC(C)(C)OC(=O)N[C@H](CCCNC(=O)OCc1ccccc1)C(=O)N[C@H](/C=C/C(=O)N1CCCC1)Cc1ccccc1 | 153 | 13.4
5 | CNC(=O)/C=C/[C@H](Cc1ccccc1)NC(=O)[C@@H](CCCNC(=O)OCc1ccccc1)NCc1cccc(C)c1 | 242 | 48.3
15.3 | CNC(=O)/C=C/[C@H](Cc1ccccc1)NC(=O)[C@@H](CCCNC(=O)OCc1ccccc1)NCc1ccccc1 | 253 | 16.5
16.4 | CNC(=O)/C=C/[C@H](Cc1ccccc1)NC(=O)[C@@H](CCCNC(=O)OCc1ccccc1)NCc1cc(OC)cc(OC)c1 | 259 | 15.8
> 100 | CC(C)(C)OC(=O)N[C@H](CCCNC(=O)OCc1ccccc1)C(=O)N[C@H](/C=C/C=C/C(=O)N1CCCC1)Cc1ccccc1 | 53.1 | –
16.7 | CNC(=O)/C=C/[C@H](Cc1ccccc1)NC(=O)[C@@H](CCCNC(=O)OCc1ccccc1)NCc1ccc(OC)cc1 | 461 | 27.6
56.3 | CNC(=O)/C=C/[C@H](Cc1ccccc1)NC(=O)[C@@H](CCCNC(=O)OCc1ccccc1)NC(C)C | 611 | 10.8
> 100 | CCNC(=O)/C=C/[C@H](Cc1ccccc1)NC(=O)[C@@H](CCCNC(=O)OCc1ccccc1)NC(=O)OC(C)(C)C | 2000 | –
> 100 | CN(C)C(=O)/C=C/C=C/[C@H](Cc1ccccc1)NC(=O)[C@@H](CCCNC(=O)OCc1ccccc1)NC(=O)OC(C)(C)C | 117 | –
